From ChEMBL document CHEMBL1806410, “Design and synthesis of pyridine-substituted itraconazole analogues with improved antifungal activities, water solubility and bioavailability” (Bioorg Med Chem Lett, 2011)
Values after ≈ are worked out from the molar mass of the structure shown.

Columns and labels:
Candida albicans [1] = assay: Antifungal activity against Candida albicans JLC 30364 by broth microdilution method; format: functional
Outline: (§1)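 MICs were determined by broth microdilution following NCCLS guidelines (M38-P for filamentous fungi). The panel covered four yeast species and two Aspergillus species, with two strains per species. Itraconazole served as positive control.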

Candida albicans [2] = assay: Antifungal activity against Candida albicans JLC 31374 by broth microdilution method; format: functional; outline: as §1
Candida parapsilosis [3] = assay: Antifungal activity against Candida parapsilosis JLC 30365 by broth microdilution method; format: functional; conditions: Lodderomyces parapsilosis; outline: as §1
Candida parapsilosis [4] = assay: Antifungal activity against Candida parapsilosis JLC 30275 by broth microdilution method; format: functional; conditions: Lodderomyces parapsilosis; outline: as §1
Pichia kudriavzevii [5] = assay: Antifungal activity against Candida krusei JLC 30366 by broth microdilution method; format: functional; outline: as §1
Pichia kudriavzevii [6] = assay: Antifungal activity against Candida krusei JLC 30386 by broth microdilution method; format: functional; outline: as §1
Cryptococcus neoformans [7] = assay: Antifungal activity against Cryptococcus neoformans JLC 50122 by broth microdilution method; format: functional; outline: as §1
Cryptococcus neoformans [8] = assay: Antifungal activity against Cryptococcus neoformans JLC 50123 by broth microdilution method; format: functional; outline: as §1
Aspergillus fumigatus [9] = assay: Antifungal activity against Aspergillus fumigatus JLC 30506 by broth microdilution method; format: functional; outline: as §1
Aspergillus fumigatus [10] = assay: Antifungal activity against Aspergillus fumigatus JLC 30883 by broth microdilution method; format: functional; outline: as §1
Aspergillus flavus [11] = assay: Antifungal activity against Aspergillus flavus JLC 30784 by broth microdilution method; format: functional; outline: as §1
Aspergillus flavus [12] = assay: Antifungal activity against Aspergillus flavus JLC 40437 by broth microdilution method; format: functional; outline: as §1
[13] = Half life in rat at 10 mg/kg, po administered as single dose; format: ADME, organism-based; set-up: dose 10 mg/kg, route oral; conditions: in vivo
Outline: (§2)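 Rats received a single dose of compound, either oral (10 mg/kg) or intravenous (10, 5 or 2.5 mg/kg). Plasma levels were followed, and the reported parameters were Cmax, Tmax, AUC0–t, half-life, clearance and bioavailability (F).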

[14] = Half life in rat at 10 mg/kg, iv administered as single dose; format: ADME, organism-based; set-up: dose 10 mg/kg, route intravenous; conditions: in vivo; outline: as §2
[15] = Clearance in rat at 10 mg/kg, iv administered as single dose; format: ADME, organism-based; set-up: dose 10 mg/kg, route intravenous; conditions: in vivo; outline: as §2
[16] = Oral bioavailability in rat at 10 mg/kg, administered as single dose; format: ADME, organism-based; conditions: in vivo; outline: as §2
[17] = Solubility of the compound in water at pH 1.2; format: physicochemical; conditions: water, read-out: solubility
[18] = Solubility of the compound in water at pH 7.4; format: physicochemical; conditions: buffer, BLD = below limit of detection
[19] = Cmax in rat at 10 mg/kg, po administered as single dose; format: ADME, organism-based; set-up: dose 10 mg/kg, route oral; conditions: in vivo; outline: as §2
[20] = Tmax in rat at 10 mg/kg, po administered as single dose; format: ADME, organism-based; set-up: dose 10 mg/kg, route oral; conditions: in vivo; outline: as §2
[21] = AUC (0 to t) in rat at 10 mg/kg, po administered as single dose; format: ADME, organism-based; set-up: dose 10 mg/kg, route oral; conditions: plasma; outline: as §2
[22] = AUC (0 to t) in rat at 10 mg/kg, iv administered as single dose; format: ADME, organism-based; set-up: dose 10 mg/kg, route intravenous; conditions: plasma; outline: as §2
[23] = Half life in rat at 5 mg/kg, iv administered as single dose; format: ADME, organism-based; set-up: dose 5 mg/kg, route intravenous; conditions: in vivo; outline: as §2
[24] = Clearance in rat at 5 mg/kg, iv administered as single dose; format: ADME, organism-based; set-up: dose 5 mg/kg, route intravenous; conditions: in vivo; outline: as §2
[25] = AUC (0 to t) in rat at 5 mg/kg, iv administered as single dose; format: ADME, organism-based; set-up: dose 5 mg/kg, route intravenous; conditions: plasma; outline: as §2

SMILES	MIC (Candida albicans [1])	MIC (Candida albicans [2])	MIC (Candida parapsilosis [3])	MIC (Candida parapsilosis [4])	MIC (Pichia kudriavzevii [5])	MIC (Pichia kudriavzevii [6])	MIC (Cryptococcus neoformans [7])	MIC (Cryptococcus neoformans [8])	MIC (Aspergillus fumigatus [9])	MIC (Aspergillus fumigatus [10])	MIC (Aspergillus flavus [11])	MIC (Aspergillus flavus [12])	other results
O=c1n(-c2ccc(N3CCN(c4ccc(OC[C@H]5CO[C@](Cn6cncn6)(c6ccc(F)cc6F)O5)cc4)CC3)nc2)cnn1CCCO	< 0.0625 µg/mL	< 0.0625 µg/mL	0.0625 µg/mL (≈ 0.0925 µM)	0.0625 µg/mL (≈ 0.0925 µM)	0.0625 µg/mL (≈ 0.0925 µM)	0.0625 µg/mL (≈ 0.0925 µM)	< 0.0625 µg/mL	< 0.0625 µg/mL	1 µg/mL (≈ 1.48 µM)	1 µg/mL (≈ 1.48 µM)	0.25 µg/mL (≈ 0.37 µM)	0.25 µg/mL (≈ 0.37 µM)	–
CC(CO)n1ncn(-c2ccc(N3CCN(c4ccc(OC[C@H]5CO[C@](Cn6cncn6)(c6ccc(F)cc6F)O5)cc4)CC3)nc2)c1=O (stereo not given in full)	< 0.0625 µg/mL	< 0.0625 µg/mL	< 0.0625 µg/mL	< 0.0625 µg/mL	> 2 µg/mL	> 2 µg/mL	< 0.0625 µg/mL	< 0.0625 µg/mL	1 µg/mL (≈ 1.48 µM)	1 µg/mL (≈ 1.48 µM)	0.25 µg/mL (≈ 0.37 µM)	0.25 µg/mL (≈ 0.37 µM)	–
CCC(C)n1ncn(-c2ccc(N3CCN(c4ccc(OC[C@H]5CO[C@](Cn6cncn6)(c6ccc(F)cc6F)O5)cc4)CC3)nc2)c1=O (stereo not given in full)	< 0.0038 µg/mL	< 0.0038 µg/mL	0.25 µg/mL (≈ 0.371 µM)	0.25 µg/mL (≈ 0.371 µM)	0.125 µg/mL (≈ 0.186 µM)	0.125 µg/mL (≈ 0.186 µM)	0.5 µg/mL (≈ 0.742 µM)	0.5 µg/mL (≈ 0.742 µM)	0.0625 µg/mL (≈ 0.0928 µM)	0.0625 µg/mL (≈ 0.0928 µM)	0.25 µg/mL (≈ 0.371 µM)	0.25 µg/mL (≈ 0.371 µM)	–
CC(C)n1ncn(-c2ccc(N3CCN(c4ccc(OC[C@H]5CO[C@](Cn6cncn6)(c6ccc(F)cc6F)O5)cc4)CC3)nc2)c1=O	0.0075 µg/mL (≈ 0.0114 µM)	0.0075 µg/mL (≈ 0.0114 µM)	0.125 µg/mL (≈ 0.189 µM)	0.125 µg/mL (≈ 0.189 µM)	0.0625 µg/mL (≈ 0.0947 µM)	0.0625 µg/mL (≈ 0.0947 µM)	0.25 µg/mL (≈ 0.379 µM)	0.25 µg/mL (≈ 0.379 µM)	0.25 µg/mL (≈ 0.379 µM)	0.25 µg/mL (≈ 0.379 µM)	0.125 µg/mL (≈ 0.189 µM)	0.125 µg/mL (≈ 0.189 µM)	half-life [13]: 1.26 h; half-life [14]: 4.18 h; clearance [15]: 21.2 mL/min/kg; bioavailability [16]: 35%; solubility [17]: 1680 µg/mL (≈ 2550 µM); solubility [18]: BLD; Cmax [19]: 712 ng/mL; Tmax [20]: 1.88 h; AUC(0-t) [21]: 2710 ng·h/mL; AUC(0-t) [22]: 7730 ng·h/mL
O=c1n(-c2ccc(N3CCN(c4ccc(OC[C@H]5CO[C@](Cn6cncn6)(c6ccc(F)cc6F)O5)cc4)CC3)cn2)cnn1CCO	< 0.0156 µg/mL	< 0.0156 µg/mL	0.0156 µg/mL (≈ 0.0236 µM)	0.0156 µg/mL (≈ 0.0236 µM)	0.03 µg/mL (≈ 0.0453 µM)	0.03 µg/mL (≈ 0.0453 µM)	< 0.0156 µg/mL	< 0.0156 µg/mL	0.5 µg/mL (≈ 0.756 µM)	0.5 µg/mL (≈ 0.756 µM)	0.03 µg/mL (≈ 0.0453 µM)	0.03 µg/mL (≈ 0.0453 µM)	–
O=c1n(-c2ccc(N3CCN(c4ccc(OC[C@H]5CO[C@](Cn6cncn6)(c6ccc(F)cc6F)O5)cc4)CC3)nc2)cnn1Cc1ccccc1	< 0.0038 µg/mL	< 0.0038 µg/mL	0.25 µg/mL (≈ 0.353 µM)	0.25 µg/mL (≈ 0.353 µM)	0.5 µg/mL (≈ 0.706 µM)	0.5 µg/mL (≈ 0.706 µM)	0.25 µg/mL (≈ 0.353 µM)	0.25 µg/mL (≈ 0.353 µM)	0.125 µg/mL (≈ 0.177 µM)	0.125 µg/mL (≈ 0.177 µM)	0.25 µg/mL (≈ 0.353 µM)	0.25 µg/mL (≈ 0.353 µM)	–
CC(C)(CO)Cn1ncn(-c2ccc(N3CCN(c4ccc(OC[C@H]5CO[C@](Cn6cncn6)(c6ccc(F)cc6F)O5)cc4)CC3)nc2)c1=O	0.0625 µg/mL (≈ 0.0888 µM)	0.0625 µg/mL (≈ 0.0888 µM)	0.5 µg/mL (≈ 0.71 µM)	0.5 µg/mL (≈ 0.71 µM)	0.25 µg/mL (≈ 0.355 µM)	0.25 µg/mL (≈ 0.355 µM)	0.125 µg/mL (≈ 0.178 µM)	0.125 µg/mL (≈ 0.178 µM)	0.125 µg/mL (≈ 0.178 µM)	0.125 µg/mL (≈ 0.178 µM)	0.125 µg/mL (≈ 0.178 µM)	0.125 µg/mL (≈ 0.178 µM)	–
CC(C)Cn1ncn(-c2ccc(N3CCN(c4ccc(OC[C@H]5CO[C@](Cn6cncn6)(c6ccc(F)cc6F)O5)cc4)CC3)nc2)c1=O	0.03 µg/mL (≈ 0.0445 µM)	0.03 µg/mL (≈ 0.0445 µM)	0.125 µg/mL (≈ 0.186 µM)	0.125 µg/mL (≈ 0.186 µM)	0.0625 µg/mL (≈ 0.0928 µM)	0.0625 µg/mL (≈ 0.0928 µM)	0.5 µg/mL (≈ 0.742 µM)	0.5 µg/mL (≈ 0.742 µM)	0.25 µg/mL (≈ 0.371 µM)	0.25 µg/mL (≈ 0.371 µM)	0.0625 µg/mL (≈ 0.0928 µM)	0.0625 µg/mL (≈ 0.0928 µM)	half-life [13]: 2.18 h; half-life [23]: 1.43 h; clearance [24]: 23.5 mL/min/kg; bioavailability [16]: 21.7%; solubility [17]: 2330 µg/mL (≈ 3460 µM); Cmax [19]: 392 ng/mL; Tmax [20]: 2 h; AUC(0-t) [21]: 1610 ng·h/mL; AUC(0-t) [25]: 3710 ng·h/mL
